{
  "source": "ChEMBL document CHEMBL5653617",
  "about": "“Inhibition of BRD4 attenuates tumor cell self-renewal and suppresses stem cell signaling in MYC driven medulloblastoma” (Oncotarget, 2014)",
  "key": {"Medulloblastoma cell [1]": {"test_system": "Medulloblastoma cell", "assay": "Induction of cell cycle arrest in patient-derived Medulloblastoma cells assessed as accumulation of cells at G1 phase at 300 nM", "assay_type": "functional, cell-based", "conditions": "Homo sapiens"}, "Daoy [2]": {"test_system": "Daoy", "assay": "In vivo inhibition of BRD4 in athymic nude mouse xenografted with human Daoy cells assessed as reduction in SOX2 protein expression in tumor at 50 mg/kg, ip measured after 5 days by immunofluorescence analysis", "assay_type": "functional, organism-based", "conditions": "time 5.0 day", "how_it_was_run": "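Tumors from Daoy flank xenografts in nude mice treated 50 mg/kg i.p. or DMSO vehicle for 5 days, then sacrificed. SOX2 protein detected by immunofluorescence on tumor sections.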"}, "[3]": {"biological_target": "Bromodomain-containing protein 4 (Homo sapiens) (UniProt O60885)", "conditions": "D283 Med, dose 300.0 nM"}, "D283 Med [4]": {"test_system": "D283 Med", "assay": "Induction of cell cycle arrest in human D283 Med cells assessed as G2/M phase cells at 300 nM incubated for 48 hrs by flow cytometry analysis (reference value: 55.70 +/- 1.50 %)", "assay_type": "functional"}, "D425 Med [5]": {"test_system": "D425 Med", "assay": "Induction of cell cycle arrest in human D425 Med cells assessed as G2/M phase cells at 300 nM incubated for 48 hrs by flow cytometry analysis (reference value: 37 +/- 0.47%)", "assay_type": "functional"}, "Daoy [6]": {"test_system": "Daoy", "assay": "Suppression of human Daoy cells self-renewal cultured in serum free condition assessed as reduction in formation of new neurosphere at 300 nM", "assay_type": "functional, cell-based", "how_it_was_run": "(§1)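 Cells grown as neurospheres in serum-free medium for 48 h, dissociated, and seeded in a limiting dilution from 1000 to 1 cell/well, with 300 nM drug or DMSO. After 7 days in serum-free culture, neurospheres per well counted and plotted against cells seeded.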"}, "[7]": {"biological_target": "Bromodomain-containing protein 4 (Homo sapiens) (UniProt O60885)", "conditions": "Daoy, dose 300.0 nM"}, "D458 Med": {"test_system": "D458 Med", "assay": "Antiproliferative activity in human D458 Med cells assessed as inhibition of cell growth at 300 nM by flow cytometry analysis", "assay_type": "functional, cell-based", "how_it_was_run": "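ViaCount flow cytometric cell count. Cells seeded in medium, DMSO or drug added 24 h later, cultured a further 48 h. Cells then pelleted, washed, stained with Viacount reagent and counted on a Guava cytometer. Vehicle control DMSO.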"}, "Medulloblastoma cell [8]": {"test_system": "Medulloblastoma cell", "assay": "Antitumor activity against patient-derived Medulloblastoma cells assessed as BrdU incorporation at 300 nM preincubated with compound for 7 days followed by BrdU addition and measured after 2 days by flow cytometry analysis (reference value: 33.3)", "assay_type": "functional, Homo sapiens", "conditions": "time 9 day"}, "[9]": {"biological_target": "Bromodomain-containing protein 4 (Homo sapiens) (UniProt O60885)", "conditions": "D425 Med, dose 300.0 nM"}, "[10]": {"biological_target": "Bromodomain-containing protein 4 (Homo sapiens) (UniProt O60885)", "conditions": "D425 Med, dose 300.0 nM", "remark": "listed apart in the source"}, "Daoy [11]": {"test_system": "Daoy", "assay": "Antitumor activity against human Daoy cells xenografted in athymic nude mice assessed as induction of senescence at 50 mg/kg, ip measured after 5 days by beta-galactosidase staining based analysis", "assay_type": "functional, organism-based", "conditions": "time 5.0 day", "how_it_was_run": "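Daoy cells (1.0×10^7 in PBS) injected into the flank of athymic nude mice. Once tumors were palpable, drug given 50 mg/kg i.p. with DMSO as vehicle control. Animals were sacrificed after a 5-day treatment. Tumors were assessed by Ki67 IHC and by senescence-associated β-galactosidase staining.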"}, "Daoy [12]": {"test_system": "Daoy", "assay": "Downregulation of BARD1 gene expression in human Daoy cells at 300 nM by GSEA method", "assay_type": "functional, cell-based", "how_it_was_run": "(§2)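 Daoy cells treated with DMSO or 300 nM drug. RNA extracted and hybridized to Affymetrix HG-ST2.0 arrays. Analysis in R/Bioconductor with gene set enrichment analysis. Regulated transcripts defined as p < 0.05, FDR < 0.05, fold change < 0.67 (down) or > 1.5 (up).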"}, "[13]": {"biological_target": "Bromodomain-containing protein 4 (Homo sapiens) (UniProt O60885)", "conditions": "D458 Med, dose 300.0 nM"}, "Daoy [14]": {"test_system": "Daoy", "assay": "Antitumor activity against human Daoy cells xenografted in athymic nude mice assessed as reduction in tumor growth at 50 mg/kg, ip administered 5 days a week for 4 weeks and measured after 20 days", "assay_type": "functional, organism-based", "conditions": "time 48.0 day", "how_it_was_run": "(§3)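 Daoy cells (1.0×10^7 in PBS) injected into the flank of athymic nude mice. Dosing began once tumors were palpable, at a mean of 52 days post inoculation. 50 mg/kg i.p. or DMSO vehicle given 5 days/week for 4 weeks, n=10, with tumors followed a further 20 days. Volume by caliper as π/6 × L × W × H. Body weight recorded 3 times weekly.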"}, "Daoy [15]": {"test_system": "Daoy", "assay": "Downregulation of IFRD1 gene expression in human Daoy cells at 300 nM by GSEA method", "assay_type": "functional, cell-based", "how_it_was_run": "as §2"}, "Medulloblastoma cell [16]": {"test_system": "Medulloblastoma cell", "assay": "Cytotoxicity against patient-derived Medulloblastoma cells assessed as reduction in cell viability at 300 nM by LDH assay", "assay_type": "functional, cell-based", "conditions": "Homo sapiens", "how_it_was_run": "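Primary tumor slices cultured as described and treated daily from day 5 with DMSO, 300 nM drug, or mitomycin C (50 ug/mL). Spent medium was collected at each change and stored at -80 °C. LDH activity was measured by kit and normalized to the mitomycin C treatment.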"}, "Daoy [17]": {"test_system": "Daoy", "assay": "Induction of cell cycle arrest in human Daoy cells assessed as accumulation of cells at G1 phase at 300 nM incubated for 48 hrs by flow cytometry analysis (reference value: 50.67 +/- 3.19%)", "assay_type": "functional"}, "[18]": {"biological_target": "Bromodomain-containing protein 4 (Homo sapiens) (UniProt O60885)", "conditions": "D283 Med, dose 300.0 nM", "remark": "listed apart in the source"}, "[19]": {"biological_target": "Bromodomain-containing protein 4 (Homo sapiens) (UniProt O60885)", "conditions": "D283 Med, dose 300.0 nM", "remark": "listed apart in the source"}, "Daoy [20]": {"test_system": "Daoy", "assay": "Induction of senescence in human Daoy cells assessed as increase in beta-galactosidase level at 75 to 300 nM measured after 7 days by staining based analysis", "assay_type": "functional, cell-based", "conditions": "dose 75-300 nM, time 7.0 day", "how_it_was_run": "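Daoy cells treated with 75 or 300 nM drug or DMSO. Senescence-associated β-galactosidase staining performed after 7 days. Positive cells counted per high power field.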"}, "D283 Med [21]": {"test_system": "D283 Med", "assay": "Suppression of human D283 Med cells self-renewal cultured in serum free condition assessed as reduction in formation of new neurosphere at 300 nM", "assay_type": "functional, cell-based", "how_it_was_run": "as §1"}, "D425 Med [22]": {"test_system": "D425 Med", "assay": "Induction of cell cycle arrest in human D425 Med cells assessed as accumulation of cells at G1 phase at 300 nM incubated for 48 hrs by flow cytometry analysis (reference value: 33.715 +/- 0.495%)", "assay_type": "functional"}, "D425 Med [23]": {"test_system": "D425 Med", "assay": "Inhibition of colony formation in human D425 Med cells at 100 to 300 nM incubated for 8 to 11 days by NBT staining based methyl cellulose colony growth assay", "assay_type": "functional, cell-based", "conditions": "dose 100-300 nM, time 8-11 day", "how_it_was_run": "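500 cells/well suspended in DMEM with methyl cellulose (1.3% final) containing 150 or 300 nM drug or DMSO, plated in triplicate. Colonies formed over 8–11 days, then stained with NBT (1 mg/ml) for 24 h at 37 °C. Colonies of ≥50 cells counted.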"}, "[24]": {"biological_target": "Bromodomain-containing protein 4 (Homo sapiens) (UniProt O60885)", "conditions": "D458 Med, dose 300.0 nM", "remark": "listed apart in the source"}, "[25]": {"assay": "Toxicity in athymic nude mouse xenografted with human Daoy cells assessed as change in body weight at 50 mg/kg, ip administered 5 days a week for 4 weeks and measured after 20 days", "assay_type": "organism-based", "conditions": "in vivo, 1152 h, time 48 day", "how_it_was_run": "as §3"}},
  "note": "Activity calls are given as the source filed them.",
  "data": [
    {"molecule": "Cc1sc2c(c1C)C(c1ccc(Cl)cc1)=N[C@@H](CC(=O)OC(C)(C)C)c1nnc(C)n1-2", "values": [
      {"measurement": "Activity", "setting": "Medulloblastoma cell [1]", "result": "Active"},
      {"measurement": "inhibition", "setting": "Daoy [2]", "result": "Active"},
      {"measurement": "inhibition", "setting": "[3]", "result": "Active"},
      {"measurement": "Activity", "setting": "D283 Med [4]", "result": 53.216, "unit": "%"},
      {"measurement": "Activity", "setting": "D425 Med [5]", "result": 31, "unit": "%"},
      {"measurement": "Activity", "setting": "Daoy [6]", "result": "Active"},
      {"measurement": "inhibition", "setting": "[7]", "result": "Active"},
      {"measurement": "Activity", "setting": "D458 Med", "result": "Active"},
      {"measurement": "Activity", "setting": "Medulloblastoma cell [8]", "result": 13.5},
      {"measurement": "inhibition", "setting": "[9]", "result": "Active"},
      {"measurement": "inhibition", "setting": "[10]", "result": "Active"},
      {"measurement": "Activity", "setting": "Daoy [11]", "result": "Active"},
      {"measurement": "Activity", "setting": "Daoy [12]", "result": "Active"},
      {"measurement": "inhibition", "setting": "[13]", "result": "Active"},
      {"measurement": "Activity", "setting": "Daoy [14]", "result": "Active"},
      {"measurement": "Activity", "setting": "Daoy [15]", "result": "Active"},
      {"measurement": "Activity", "setting": "Medulloblastoma cell [16]", "result": "inactive"},
      {"measurement": "Activity", "setting": "Daoy [17]", "result": 79.416, "unit": "%"},
      {"measurement": "inhibition", "setting": "[18]", "result": "Active"},
      {"measurement": "inhibition", "setting": "[19]", "result": "Active"},
      {"measurement": "Activity", "setting": "Daoy [20]", "result": "Active"},
      {"measurement": "Activity", "setting": "D283 Med [21]", "result": "Active"},
      {"measurement": "Activity", "setting": "D425 Med [22]", "result": 39.393, "unit": "%"},
      {"measurement": "inhibition", "setting": "D425 Med [23]", "result": "Active"},
      {"measurement": "inhibition", "setting": "[24]", "result": "Active"},
      {"measurement": "Activity", "setting": "[25]", "result": "Non-Toxic"}
    ]}
  ]
}
